In this series the test system is MS2 coat protein. Briefly: apparent Kd, MS2 coat protein; higher = weaker binding; RNA-MaP array; tryptophan 2.4 mM where present. Summed up:
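Two titrations, one without ligand and one with constant ligand, were run with SNAP-549-labelled MS2 coat protein from 0.7 or 1.5 nM, doubling to 3 µM. The targets were designs transcribed by stalled E. coli RNA polymerase on Illumina sequencing-chip clusters, in 100 mM Tris-HCl pH 7.5, 80 mM KCl, 4 mM MgCl2, BSA, DTT, yeast tRNA and Tween-20. The apparent Kd is the median of filtered per-cluster binding-curve fits, with green signal normalised to red-channel RNA signal and control-cluster median Fmax.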

Where [1] appears, read: designed as: OFF switch for tryptophan, no ligand.
Setting [2] is: ligand present: tryptophan, designed as: OFF switch for tryptophan.
The mark [3] stands for this setting: designed as: ON switch for tryptophan, no ligand.
[4] abbreviates: ligand present: tryptophan, designed as: ON switch for tryptophan.

Data on eleven sequences can be found in the EternaBench riboswitch data.

With “AAACUUCGCAUAGGAAAACUAUGUGAAGAUCGAGGACCGGUACGGCCGCCACUCGUCCUCAACAUGAGGAUCACCCAUGUAAUAA”, the “apparent Kd” value is, setting by setting: under setting [1], 21.1 nM; under setting [2], 30 nM.

Turning to “GAGGAAACUCACAUGAGGAUCACCCAUGUACGAGGACCGGUACGGCCGCCACUCGAAACCAUGGGCGGUAGUACGUGGAAGCUUG”, the “apparent Kd” value stood at 21.8 nM under setting [1] and 95.9 nM under setting [2].

As to “GGCUAGGUCUCGGCCGCCACUGCUACAUGAGGAUCACCCAUGUACCUGGGCGGUCGCUCCCUCGGCAGGACCGGGAGACAUUCGU”, the “apparent Kd” value runs as follows: under setting [1], 9.97 nM; under setting [2], 23 nM.

Turning to “AACAUGAGGAUCACCCAUGUCCUCGUGUACCGAGGACCGGUACGGCCGCCACUCGGUUCUCGCGAGGAUGGUCAAAGACUAUCCA”, the “apparent Kd” value runs as follows: under setting [3], 417 nM; under setting [4], 470 nM.

As to “CAAUAAGUACCGGUCCUCAGAUCCUCAUGACGAGGACCGGUACGGCCGCCACUCGAAACAUGAGGAUCACCCAUGUAAUAAUAAU”, the “apparent Kd” value was 23 nM under setting [1] and 28.4 nM under setting [2].

For “UAAUAAGUACCGGUCCUCAGAUCCUCAUGUCGAGGACCGGUACGGCCGCCACUCGAAACAUGAGGAUCACCCAUGUAAUAAUAAU”, the “apparent Kd” value under setting [1] is 39.5 nM and the “apparent Kd” value under setting [2] is 31.5 nM.

Turning to “CGUAUUGGAAACAGUACGAGUGAUCCGGUCCGAGGACCGGUACGGCCGCCACUCGAUAUAAAUAAACAUGAGGAUCACCCAUGUA”, the “apparent Kd” value runs as follows: under setting [1], 16.2 nM; under setting [2], 25.7 nM.

For the sequence “AACAUACAGUUUUAGGUGGAUAUAAGGCGGCGAGGACCGGUACGGCCGCCACUCGCGUACAUGAGGAUCACCCAUGUCUGAAGCU”, the “apparent Kd” value runs as follows: under setting [3], 60.3 nM; under setting [4], 46.5 nM.

Take “AGGUACGAAAACGUGGGUGAGUCGUACCAACGAGGACCGGUACGGCCGCCACUCGAAUAAACAUGAGGAUCACCCAUGUAAUAAU”: the “apparent Kd” value by setting is: under setting [3], 42.4 nM; under setting [4], 107 nM.

Regarding “AAUUCAAUUUUCUUGAUGUAUUAUAUAUUUCGAGGACCGGUACGGCCGCCACUCGUUAAUUACAUGAGGAUCACCCAUGUUAGCU”, the “apparent Kd” value reads like this: under setting [1], 16.8 nM; under setting [2], 14 nM.

Turning to “ACACAAUACAUGAGGAUCACCCAUGUAAAACGAGGACCGGUACGGCCGCCACUCGAAUACAGGAAACCUCGGAAUAUUAAGUGAA”, the “apparent Kd” value under setting [1] worked out at 51.8 nM and the “apparent Kd” value under setting [2] was 38 nM.

Broadly, the apparent Kd is a dissociation constant that holds for the conditions of the assay.
